FN deposition inh: fibronectin deposition inhibition | AH1F fibroblasts, Alexa488-fibronectin deposition fluorescence, overnight | inhibition, % at 12.6 µM | actives 0.086% (n = 350,000) | AID 743247;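 active means mean inhibition across replicates of 30% or more, regardless of how many single replicates reach that level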;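 further: positive control wells lacked labelled fibronectin entirely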
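Material: AH1F fibroblasts assembling fluorescent fibronectin matrix; amount: 10000 AH1F cells/well; medium: DMEM, 2% serum; reagent: Alexa488-fibronectin, 24 nM final in well; dosing: single compound dose, delivered by pin transfer; incubation: 1 h adhesion, overnight exposure; detection: fluorescence after three HBSS washes, excitation 485 nm, emission 525 nm; measure: fibronectin deposition inhibition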
PGC1a acetyl inh: lowers PGC1a acetylation signal in U2OS cells | AlphaScreen anti-acetyl-lysine; with virally co-expressed GCN5 acetyltransferase | inhibition, % at 15.6 µM | actives 0.17% (n = 350,000) | AID 651687;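 active means every replicate shows inhibition of at least 40%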;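 further: 0% = neutral control wells and 100% = positive control wells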
SIRT5 inh: blocks human SIRT5 desuccinylation of peptide; Q9NXA8; Purified SirT5, succinyl-peptide AMC, trypsin-coupled fluorescence; inhibition, % at 15 µM; actives 1.1% (n = 330,000); AID 652115; in the data active means inhibition above about 15%
FGF22 binding: shifts melting point of recombinant human FGF22; Q9HCT0; recombinant FGF22 thermal shift, SYPRO orange fluorescence; percent of sucrose octasulfate shift, DMSO zero; activity (Tm shift, normalised), % at 9.99 µM; actives 1.5% (n = 340,000);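 active means mean Tm shift, scaled 0 neutral to 100 positive control, at about 1.3% or above, every replicate too, limit read from the data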
Target sequence (Q9HCT0 whole entry, looked up): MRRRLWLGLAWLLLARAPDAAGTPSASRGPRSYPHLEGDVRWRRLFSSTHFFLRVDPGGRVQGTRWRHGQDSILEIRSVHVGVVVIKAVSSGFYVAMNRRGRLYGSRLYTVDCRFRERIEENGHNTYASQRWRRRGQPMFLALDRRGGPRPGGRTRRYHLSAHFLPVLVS
ERAP1 inh: ERAP1 (human) enzyme inhibition | Q9NZ08 | recombinant ERAP1, Leu-AMC fluorescence, 60 min | inhibition, % at 10.7 µM | actives 0.15% (n = 340,000) | AID 652197;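 active means mean replicate inhibition of at least 30%, or all replicates individually reaching that 30% level; inactive means mean below 30% and not every replicate reaching it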;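 further: 0% = neutral control wells and 100% = L-leucinethiol positive control wells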
* hit, by the source's call; nt = no result shown. Only some compounds are listed: those with a hit (about 2.2% of all), similar ones and a draw of the others.

SMILES	FN deposition inh	PGC1a acetyl inh	SIRT5 inh	FGF22 binding	ERAP1 inh
COc1cccc(NC(=O)N[C@H]2CC[C@@H](CC(=O)Nc3ccccc3)O[C@H]2CO)c1	4	-4	3	0	-3
COc1cccc(C(=O)Oc2ccc(N3C(=O)CCC3=O)c(C)c2)c1	0	-7	16*	0	-4
COc1ccc(OCCCC(=O)OCC(=O)Nc2c(C)nn(-c3ccccc3)c2C)cc1	1	85*	-4	0	1
COc1ccc(-c2nn(-c3ccccc3)cc2N)cc1	0	-1	-1	44*	-1
C[C@@H]1CN([C@H](C)CO)C(=O)c2cc(NC(=O)Nc3ccccc3)ccc2O[C@H]1CN(C)CC1CCCCC1	-1	-2	2	0	1
Cc1ccc(NC(=O)c2ccc([N+](=O)[O-])o2)c(C)c1	nt	-21	nt	0	0
C/C=C/c1ccc2c(c1)O[C@@H](CN(C)C(=O)NC1CCCCC1)[C@H](C)CN([C@H](C)CO)S2(=O)=O	-9	7	4	0	0
COc1ccc(S(=O)(=O)N(C)C[C@@H]2OCCCC[C@H](C)Oc3ccc(N(C)C)cc3C(=O)N([C@@H](C)CO)C[C@@H]2C)cc1	nt	-1	3	-2	1
C[C@H](CO)N1C[C@H](C)[C@@H](CN(C)Cc2cccc(F)c2)Oc2cc(C#Cc3ccccn3)ccc2S1(=O)=O	nt	-30	-1	0	1
COc1ccccc1OCCOc1ccccc1/C=N/n1cnnc1	nt	-1	nt	nt	nt
Cc1cc(C)cc(NC(=O)Nc2ccc3c(c2)C(=O)N(C)[C@@H]2CC[C@H](CC(=O)O)O[C@H]2CO3)c1	-4	2	nt	0	nt
C/C(CC(=O)Nc1cc(Cl)ccc1C)=N\NC(=O)C(=O)N1CCCC1	5	-17	28*	0	1
C[C@@H]1CN([C@@H](C)CO)C(=O)c2cccc(NC(=O)Nc3ccc(C(F)(F)F)cc3)c2O[C@H]1CN(C)C(=O)Nc1ccc2c(c1)OCO2	nt	0	nt	0	nt
CC(C)Cn1cnc2c1c(=O)n(CC(=O)N(C)C)c(=O)n2Cc1ccccc1	nt	nt	0	44*	3
O=C(NCC1CCCO1)C(=O)N/N=C/c1ccccc1C(=O)O (stereo not given)	-5	4	5	43*	-4
N#Cc1c(Nc2ccc(F)cc2)sc(C(=O)c2ccccc2)c1N	-3	nt	2	43*	-1
COc1ncnc2c1ncn2CCCN1CCN(c2ccccn2)CC1	4	nt	28*	0	3
CCOC(=O)N(C)C[C@@H]1OCc2cn(nn2)CCCC(=O)N([C@H](C)CO)C[C@H]1C	0	-9	2	0	2
O=C(NCc1ccccc1)OC1CC2CC1[C@H]1CCCCN1C2=O (stereo not given in full)	-6	nt	11	0	0
Clc1ccc(Cl)c(OCCN2CCCC2)c1	-1	nt	16*	0	-1
COc1ccc(S(=O)(=O)N(C)C[C@@H]2OCc3ccccc3-c3c(n(C)c4ccccc34)C(=O)N([C@H](C)CO)C[C@H]2C)cc1	5	-6	16*	0	-1
CCN(CC)S(=O)(=O)c1ccc(C(=O)N(c2ccccc2)C2C=CS(=O)(=O)C2)cc1 (stereo not given)	0	46*	2	0	1
C[C@@H]1CN([C@@H](C)CO)C(=O)c2cccc(NC(=O)c3cnccn3)c2O[C@H]1CN(C)S(=O)(=O)c1ccc(Cl)cc1	-8	-8	nt	nt	nt
CNC[C@@H]1Oc2ncc(-c3cccc(F)c3)cc2C(=O)N([C@@H](C)CO)C[C@@H]1C	-7	-7	-3	0	0
O=C(CCn1c(=S)oc2ccccc21)Nc1ccccc1F	-2	nt	0	44*	0
SMILES	FN deposition inh	PGC1a acetyl inh	SIRT5 inh	FGF22 binding	ERAP1 inh
COc1ccc(C2Nc3cccc4cccc(c34)N2)cc1Br	-4	9	10	0	2
CCc1ccc(NC(=O)CSc2nc3[nH]ncc3c(=O)[nH]2)cc1	18	nt	0	43*	7
Cc1ccc(S(=O)(=O)N2CCCC2)cc1C(=O)O	-2	59*	nt	nt	nt
COCC(=O)N1C[C@@H](C)[C@@H](OC)CN(C)C(=O)c2cc(NC(=O)c3cc(C)on3)ccc2OC[C@@H]1C	3	-3	-5	0	-5
CN1CCN(S(=O)(=O)c2cccc(C(=O)Nc3cc(Cl)ccc3N3CCOCC3)c2)CC1	5	4	1	0	61*
CCOC(=O)C1CCCN(C(=O)c2ccc3nc(-c4ccc(OC)c(OC)c4)c(-c4ccc(OC)c(OC)c4)nc3c2)C1 (stereo not given)	7	-13	11	0	34*
